Results collected from several papers.
Protocols differ between the studies behind these lines.
Target: Interleukin-1 receptor-associated kinase 1 (IRAK1, Homo sapiens, UniProt P51617)

The remaining binding of `Nc1ncc(-c2nc(N3CCOCC3)nc(N3CCOCC3)n2)c(C(F)F)n1` is reported as 50% (binding; competition with immobilised ligand; 10 µM).
With `Cn1cc(-c2cccc(N3CCc4c(sc5c4CC(C)(C)C5)C3=O)c2CO)cc(Nc2ccncn2)c1=O` the inhibition was -4% (enzyme activity; inhibitor; 1 µM).
`COc1ncccc1-c1cnn2ccc(N3CCN(C(=O)OC(C)C)CC3)nc12` has a remaining binding of 80% (binding; competition with immobilised ligand; 1 µM).
`O=c1[nH]c2ccccc2n1C1CCN(Cc2ccc(-c3[nH]c4cc5ncnc5cc4nc3-c3ccccc3)cc2)CC1` gave a remaining signal of 109% (cell-free assay; 0.5 µM).
`Cc1nn(C)cc1-c1nc2c(N3CCN(Cc4ccc(Cl)cc4)CC3)c(Cl)cnc2[nH]1` gave a remaining binding of 56% (binding; competition with immobilised ligand; 1 µM).
With `C#Cc1n[nH]c2c(-c3cn([C@@H](C)c4ccccc4)c(=O)[nH]c3=O)cc(F)cc12` the inhibition was -7% (enzyme activity; inhibitor; 0.1 µM).
The remaining activity of `CC(C)(C)c1cc(C=C(C#N)C#N)cc(Br)c1O` is reported as 105% (enzyme activity; inhibitor; 0.5 µM).
For `Cn1cc(-c2cc(F)cc(N3CCn4c(cc5c4CCCC5)C3=O)c2CO)cc(Nc2ccc(N3CCN(C4COC4)CC3)cn2)c1=O`, the inhibition was 2% (enzyme activity; inhibitor; 0.1 µM).
The remaining binding of `Cn1cncc1[C@](O)(COc1ccc(C#N)cc1-c1ccc(OC(F)(F)F)cc1)c1ccc(C#N)cc1` is reported as 83% (cell-free assay; competition with immobilised ligand; 1 µM).
`COc1cc(Nc2ncc(F)c(Nc3ccc4c(n3)NC(=O)C(C)(C)O4)n2)cc(OC)c1OC` gave an inhibition of 100% (binding; 10 µM).
For `N#CC1(c2ccccn2)CCN(Cc2cc(C(=O)O)c(=O)n3ccccc23)CC1`, the remaining binding was 77% (cell-free assay; competition with immobilised ligand; 1 µM).
For `C#Cc1n[nH]c2c(-c3cn(C(C)c4ccccn4)c(=O)[nH]c3=O)cc(F)cc12` (stereo not drawn), the inhibition was 11.6% (enzyme activity; inhibitor; 1 µM).
